Measured values as given in ChEMBL document CHEMBL1759943, “Design and synthesis of novel enhanced water soluble hydroxyethyl analogs of combretastatin A-4” (Bioorg Med Chem Lett, 2011).
Converted amounts (≈) assume the structure as drawn.

Key:
[1] = test system: B16; assay: Antiproliferative activity against mouse B16 cells after 72 hrs by MTT assay; assay type: functional, cell-based; conditions: B16, 72 h
Summary of the method: (§1)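 Murine L1210 lymphoma and B16 melanoma cells in culture were given 72-h continuous exposure to compound, and viability was read by MTT assay. IC50 was taken as the readout.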

[2] = test system: L1210; assay: Antiproliferative activity against mouse L1210 cells after 72 hrs by MTT assay; assay type: functional, cell-based; conditions: L1210, 72 h; summary of the method: as §1
[3] = test system: COLO 205; assay: Cytotoxicity against human COLO205 cells; assay type: functional
[4] = test system: DU-145; assay: Cytotoxicity against human DU145 cells; assay type: functional
[5] = test system: HT-29; assay: Cytotoxicity against human HT-29 cells; assay type: functional
[6] = test system: ACHN; assay: Cytotoxicity against human ACHN cells; assay type: functional
[7] = test system: HCT-116; assay: Cytotoxicity against human HCT116 cells; assay type: functional
[8] = test system: K562; assay: Cytotoxicity against human K562 cells; assay type: functional
[9] = test system: HCC 2998; assay: Cytotoxicity against human HCC2998 cells; assay type: functional
[10] = test system: PC-3; assay: Cytotoxicity against human PC3 cells; assay type: functional
[11] = test system: NCI-H226; assay: Cytotoxicity against human NCI-H226 cells; assay type: functional; conditions: NCI-H226, read-out: pGI50 (converted)
[12] = test system: Mus musculus; assay: Toxicity in DBA2 mouse assessed as change in color and texture of kidney at 75 mg/kg, ip administered once daily on day 1, 5, 9, 13, 17; assay type: organism-based; design: dose 75 mg/kg, route intraperitoneal; conditions: in vivo
Summary of the method: (§2)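 Healthy, non-tumor-bearing female DBA2 mice given 75 mg/kg on days 1, 5, 9, 13 and 17. Toxicity was judged at the end of the experiment from body weight change, blood cell counts, and the gross color and texture of the kidneys, liver and spleen.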

[13] = test system: CAKI-1; assay: Cytotoxicity against human Caki1 cells; assay type: functional
[14] = test system: HL-60; assay: Cytotoxicity against human HL60 cells; assay type: functional
[15] = test system: RPMI-8226; assay: Cytotoxicity against human RPMI8226 cells; assay type: functional
[16] = test system: NCI/ADR-RES; assay: Cytotoxicity against human NCI/ADR-RES cells; assay type: functional
[17] = test system: OVCAR-3; assay: Cytotoxicity against human OVCAR3 cells; assay type: functional
[18] = test system: SF-268; assay: Cytotoxicity against human SF268 cells; assay type: functional
[19] = test system: A498; assay: Cytotoxicity against human A498 cells; assay type: functional
[20] = test system: MDA-MB-468; assay: Cytotoxicity against human MDA-MB-468 cells; assay type: functional
[21] = test system: UACC-62; assay: Cytotoxicity against human UACC62 cells; assay type: functional
[22] = test system: MCF7; assay: Cytotoxicity against human MCF7 cells; assay type: functional
[23] = test system: Mus musculus; assay: Toxicity in DBA2 mouse assessed as change in body weight at 75 mg/kg, ip administered once daily on day 1, 5, 9, 13, 17; assay type: organism-based; design: dose 75 mg/kg, route intraperitoneal; conditions: in vivo; summary of the method: as §2
[24] = test system: MDA-MB-435; assay: Cytotoxicity against human MDA-MB-435 cells; assay type: functional, cell-based
[25] = test system: SK-MEL-2; assay: Cytotoxicity against human SK-MEL-2 cells; assay type: functional
[26] = Aqueous solubility of the compound after 6 hrs; assay type: physicochemical
Summary of the method: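 Solubility was measured with a modified filter-plate protocol, assay maximum 500 µM. Each compound had its own standard curve, diluted into 80:20 aqueous buffer:acetonitrile at 5% DMSO (v/v) final. The aqueous sample was mixed 6 h and centrifuged. Supernatant absorbance gave concentration from the standard curve.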

[27] = test system: MOLT-4; assay: Cytotoxicity against human MOLT4 cells; assay type: functional
[28] = test system: SW-620; assay: Cytotoxicity against human SW620 cells; assay type: functional
[29] = test system: M14; assay: Cytotoxicity against human M14 cells; assay type: functional
[30] = Cytotoxicity against human Hs 578T cells; assay type: functional
[31] = test system: SF-295; assay: Cytotoxicity against human SF295 cells; assay type: functional
[32] = test system: NCI-H23; assay: Cytotoxicity against human NCI-H23 cells; assay type: functional
[33] = test system: IGROV-1; assay: Cytotoxicity against human IGROV1 cells; assay type: functional
[34] = test system: Mus musculus; assay: Toxicity in DBA2 mouse assessed as change in color and texture of spleen at 75 mg/kg, ip administered once daily on day 1, 5, 9, 13, 17; assay type: organism-based; design: dose 75 mg/kg, route intraperitoneal; conditions: in vivo; summary of the method: as §2
[35] = test system: KM12; assay: Cytotoxicity against human KM12 cells; assay type: functional
[36] = test system: HOP-62; assay: Cytotoxicity against human HOP62 cells; assay type: functional
[37] = test system: A10; assay: Disruption of microtubule organization in rat A10 cells assessed as loss of interphase microtubules; assay type: functional, cell-based
[38] = test system: NCI-H322M; assay: Cytotoxicity against human NCI-H322M cells; assay type: functional
[39] = test system: TK-10; assay: Cytotoxicity against human TK10 cells; assay type: functional
[40] = test system: L1210; assay: Antitumor activity against mouse L1210 cells xenografted in DBA2 mouse assessed as reduction in tumor volume at 75 mg/kg, ip administered once daily on day 1, 3, 5, 7, 9, 11, 13, 15, 17 measured on day 19 relative to control; assay type: functional; design: scale not given: the % may be the effect or the level left; conditions: route intraperitoneal
Summary of the method: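 Female DBA2 mice were inoculated with L1210 leukemia cells on the right flank. Compound was given ip at 75 mg/kg once on each of days 1, 3, 5, 7, 9, 11, 13, 15 and 17 after inoculation, in 100 µL injections; controls got vehicle alone. Tumor volume was compared with vehicle controls on day 19.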

[41] = Cytotoxicity against human RXF 393NL cells; assay type: functional
[42] = test system: CCRF-CEM; assay: Cytotoxicity against human CCRF-CEM cells; assay type: functional
[43] = test system: NCI-H460; assay: Cytotoxicity against human NCI-H460 cells; assay type: functional
[44] = test system: HOP-92; assay: Cytotoxicity against human HOP92 cells; assay type: functional
[45] = test system: 786-0; assay: Cytotoxicity against human 786-0 cells; assay type: functional
[46] = test system: OVCAR-4; assay: Cytotoxicity against human OVCAR4 cells; assay type: functional
[47] = test system: SK-OV-3; assay: Cytotoxicity against human SKOV3 cells; assay type: functional
[48] = test system: UACC-257; assay: Cytotoxicity against human UACC257 cells; assay type: functional; conditions: UACC-257, read-out: pGI50 (converted)
[49] = test system: A549; assay: Cytotoxicity against human A549 cells; assay type: functional
[50] = test system: MDA-MB-231; assay: Cytotoxicity against human MDA-MB-231 cells; assay type: functional
[51] = test system: UO-31; assay: Cytotoxicity against human UO31 cells; assay type: functional
[52] = test system: BT-549; assay: Cytotoxicity against human BT549 cells; assay type: functional
[53] = test system: EKVX; assay: Cytotoxicity against human EKVX cells; assay type: functional
[54] = test system: Mus musculus; assay: Toxicity in DBA2 mouse assessed as change in blood cell count at 75 mg/kg, ip administered once daily on day 1, 5, 9, 13, 17; assay type: organism-based; design: dose 75 mg/kg, route intraperitoneal; conditions: in vivo; summary of the method: as §2
[55] = test system: OVCAR-5; assay: Cytotoxicity against human OVCAR5 cells; assay type: functional
[56] = test system: MDA-MB-435; assay: Ratio of EC50 for disruption of interphase microtubule organization in rat A10 cells to IC50 for human MDA-MB-435 cells; assay type: functional
[57] = test system: HCT-15; assay: Cytotoxicity against human HCT15 cells; assay type: functional
[58] = test system: SK-MEL-28; assay: Cytotoxicity against human SK-MEL-28 cells; assay type: functional; conditions: SK-MEL-28, read-out: pGI50 (converted)
[59] = test system: SN12C; assay: Cytotoxicity against human SN12C cells; assay type: functional
[60] = test system: SK-MEL-5; assay: Cytotoxicity against human SK-MEL-5 cells; assay type: functional
[61] = test system: U-251; assay: Cytotoxicity against human U251 cells; assay type: functional
[62] = test system: LOX IMVI; assay: Cytotoxicity against human LOXIMVI cells; assay type: functional
[63] = test system: Mus musculus; assay: Toxicity in DBA2 mouse assessed as change in color and texture of liver at 75 mg/kg, ip administered once daily on day 1, 5, 9, 13, 17; assay type: organism-based; design: dose 75 mg/kg, route intraperitoneal; conditions: in vivo; summary of the method: as §2
[64] = test system: NCI-H522; assay: Cytotoxicity against human NCI-H522 cells; assay type: functional
[65] = test system: OVCAR-8; assay: Cytotoxicity against human OVCAR8 cells; assay type: functional

Structure (SMILES): COc1cc(/C(=C/c2cccc([N+](=O)[O-])c2)C(C)O)cc(OC)c1OC (centres undefined)
- IC50 [1]: > 100000 nM
- IC50 [2]: > 100000 nM

Structure (SMILES): COc1cc(/C(=C/c2ccc(Cl)c(Cl)c2)C(C)O)cc(OC)c1OC (centres undefined)
- IC50 [1]: 51500 nM
- IC50 [2]: 18500 nM

Structure (SMILES): COc1ccc(/C=C(/c2cc(OC)c(OC)c(OC)c2)C(C)O)cc1OC (centres undefined)
- IC50 [1]: > 100000 nM
- IC50 [2]: 69000 nM

Structure (SMILES): COc1ccc(/C=C(/c2cc(OC)c(OC)c(OC)c2)C(C)O)cc1O (centres undefined)
- GI50 [3]: 27500 nM
- GI50 [4]: 1450 nM
- GI50 [5]: 4070 nM
- GI50 [6]: 575 nM
- GI50 [7]: 479 nM
- GI50 [8]: 550 nM
- GI50 [9]: 2820 nM
- GI50 [10]: 501 nM
- GI50 [11]: > 100000 nM
- Activity [12]: Non-toxic
- GI50 [13]: 4570 nM
- GI50 [14]: 479 nM
- GI50 [15]: 3470 nM
- GI50 [16]: 447 nM
- GI50 [17]: 245 nM
- GI50 [18]: 1000 nM
- GI50 [19]: 759 nM
- GI50 [20]: 501 nM
- GI50 [21]: 468 nM
- GI50 [22]: 389 nM
- Activity [23]: Non-toxic
- GI50 [24]: 200 nM
- IC50 [24]: 880 nM
- GI50 ([24]; read-out: pGI50 (converted)): 229 nM
- GI50 [25]: 692 nM
- solubility at 6 h [26]: 479 µM (≈ 173 µg/mL)
- GI50 [27]: 4680 nM
- GI50 [28]: 363 nM
- GI50 [29]: 631 nM
- GI50 [30]: 324 nM
- GI50 [31]: 1860 nM
- GI50 [32]: 3720 nM
- GI50 [33]: 851 nM
- Activity [34]: Non-toxic
- GI50 [35]: 389 nM
- GI50 [36]: 4070 nM
- EC50 [37]: 21200 nM
- GI50 [38]: 3980 nM
- GI50 [39]: 4070 nM
- Activity [40]: 50%
- GI50 [41]: 324 nM
- GI50 [42]: 2450 nM
- GI50 [43]: 490 nM
- GI50 [44]: 209 nM
- IC50 [1]: 16100 nM
- GI50 [45]: 4170 nM
- GI50 [46]: 4270 nM
- GI50 [47]: 1020 nM
- GI50 [48]: > 100000 nM
- GI50 [49]: 3020 nM
- GI50 [50]: 2140 nM
- GI50 [51]: 2340 nM
- GI50 [52]: 813 nM
- GI50 [53]: 5620 nM
- Activity [54]: Non-toxic
- GI50 [55]: 5620 nM
- Ratio [56]: 24
- GI50 [57]: 617 nM
- GI50 [58]: > 100000 nM
- GI50 [59]: 6610 nM
- GI50 [60]: 417 nM
- GI50 [61]: 575 nM
- IC50 [2]: 4100 nM
- GI50 [62]: 891 nM
- Activity [63]: Non-toxic
- GI50 [64]: 457 nM
- GI50 [65]: 1320 nM

Structure (SMILES): COc1ccc(/C=C(/c2cc(OC)c(OC)c(OC)c2)C(C)O)cc1[N+](=O)[O-] (centres undefined)
- IC50 [1]: > 100000 nM
- IC50 [2]: 67500 nM

Structure (SMILES): COc1ccc(OC)c(/C=C(/c2cc(OC)c(OC)c(OC)c2)C(C)O)c1 (centres undefined)
- IC50 [1]: > 100000 nM
- IC50 [2]: > 100000 nM

Structure (SMILES): COc1cc(/C=C(/c2cc(OC)c(OC)c(OC)c2)C(C)O)cc(OC)c1OC (centres undefined)
- IC50 [1]: 84000 nM
- IC50 [2]: 51500 nM
